# Bioassay records: PubChem BioAssay, The Scripps Research Institute Molecular Screening Center
# STAT3 inh = IL-6 driven STAT3 reporter inhibitors, primary screen, U3A cells, luciferase, luminescence, MLSCN library; 0.89% of 190,000 active; inhibition, % at 5.5 µM; IL-6 STAT3-luciferase reporter; host cell line lacks STAT1; AID 862, 2007;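 active means inhibition above the mean inhibition across all screened compounds plus 3 SD, cut at about 44% in these data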;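 further: 0% = DMSO only wells and 100% = 100 µM nifuroxazide control wells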
# PERK inh = block of dimerizer-induced PERK translation repression, primary screen, PERK inhibitor project, CHO PERK-DD cells, SEAP luminescence, HTS; Eukaryotic translation initiation factor 2-alpha kinase 3 (Homo sapiens), Q9NZJ5; CHO PERK-DD fusion, SEAP luminescence translation reporter; inhibition, % at 5.6 µM; 0.17% of 220,000 active;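 active means inhibition above the mean inhibition of all tested compounds plus 3 SD, set separately per screening campaign, cut at about 2.9% in these data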;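 further: PERK kinase domain activated by AP20187 dimerizer at 100 nM; 0% = DMSO with dimerizer and 100% = rapamycin at 8.4 µM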
# Target sequence (Q9NZJ5 whole entry, looked up, the tested form may be a part): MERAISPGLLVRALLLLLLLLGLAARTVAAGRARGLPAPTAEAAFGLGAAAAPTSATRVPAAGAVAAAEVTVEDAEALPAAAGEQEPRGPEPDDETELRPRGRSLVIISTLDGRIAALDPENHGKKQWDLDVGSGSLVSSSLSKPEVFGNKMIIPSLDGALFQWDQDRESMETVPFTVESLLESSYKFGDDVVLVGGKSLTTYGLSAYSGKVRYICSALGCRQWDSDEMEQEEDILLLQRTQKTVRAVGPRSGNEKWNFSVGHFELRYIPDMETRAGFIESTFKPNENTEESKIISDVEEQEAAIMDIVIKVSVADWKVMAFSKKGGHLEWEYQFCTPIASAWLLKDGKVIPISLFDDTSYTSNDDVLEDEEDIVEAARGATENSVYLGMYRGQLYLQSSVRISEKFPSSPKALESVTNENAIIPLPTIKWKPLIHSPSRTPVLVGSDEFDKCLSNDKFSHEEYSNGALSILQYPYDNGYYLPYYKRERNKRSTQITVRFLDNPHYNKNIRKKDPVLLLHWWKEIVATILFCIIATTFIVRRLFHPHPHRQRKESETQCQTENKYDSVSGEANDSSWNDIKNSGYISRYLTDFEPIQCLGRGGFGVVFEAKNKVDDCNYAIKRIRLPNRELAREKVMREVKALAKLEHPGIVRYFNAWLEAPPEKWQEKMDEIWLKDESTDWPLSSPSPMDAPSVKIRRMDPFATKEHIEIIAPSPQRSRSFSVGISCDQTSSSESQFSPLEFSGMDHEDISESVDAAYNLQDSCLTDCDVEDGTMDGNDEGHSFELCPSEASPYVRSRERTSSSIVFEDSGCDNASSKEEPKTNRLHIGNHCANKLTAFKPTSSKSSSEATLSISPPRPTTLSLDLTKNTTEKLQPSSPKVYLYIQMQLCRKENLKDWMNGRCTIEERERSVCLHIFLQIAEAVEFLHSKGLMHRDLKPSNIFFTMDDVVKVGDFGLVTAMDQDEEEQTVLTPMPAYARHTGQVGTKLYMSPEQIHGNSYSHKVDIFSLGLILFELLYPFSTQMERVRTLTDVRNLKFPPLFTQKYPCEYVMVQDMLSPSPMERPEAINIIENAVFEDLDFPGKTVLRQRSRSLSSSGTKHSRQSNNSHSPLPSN
# STAT3 act-1 = IL-6 driven STAT3 reporter potentiators, primary screen, U3A cells, luciferase, luminescence, MLSCN library. 0.91% of 190,000 active. IL-6 STAT3-luciferase reporter; 100% = signal with IL-6 EC80 alone. activation (% of control), % at 5.6 µM;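 active means activation above the screen-wide mean of compound activation plus 3 SD, cut at about 130% in these data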;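 further: 0% = background luminescence of wells with medium and substrate only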
#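 Test system: Human STAT1-deficient U3A cells with stable STAT3-luciferase reporter | Also added: Interleukin-6, 33 ng/mL | Timing: Compound pre-incubation 1 h before IL-6, then 6 h stimulation at 37 °C | Technique: Luciferase reporter luminescence | Read-out: Percent of IL-6-only median luminescence | Benchmarks: IL-6-only wells as 100% reference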
# STAT1 inh = STAT1 signaling inhibitors, primary screen, cell-based, HTS, luciferase reporter; NIH 3T3 STAT1-luciferase reporter, IFN-gamma, luminescence; inhibition, % at 5.5 µM; 0.35% of 200,000 active; AID 920, 2007;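 active means inhibition above a set limit, the mean inhibition across all tested compounds plus 3 SD, cut at about 34% in these data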;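 further: 0% = IFN-gamma with DMSO and 100% = IFN-gamma with 300 µM nifuroxazide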
# STAT3 act-2 = STAT3 reporter potentiators, retest of hits, confirmation, U3A cells, luciferase, luminescence | IL-6 potentiation; U3A cells lack STAT1; 100 means same as IL-6 alone | potentiation (% of control), % at 5.7 µM | 64% of 1,200 active | shares compounds with STAT3 act-1;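 active means percent activation of the STAT3 luciferase reporter above a set limit taken from the earlier primary screen, cut at about 130% in these data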;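 further: 0% = background signal of medium plus substrate and 100% = median of IL-6 with DMSO wells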
# NFkB act STAT3ct = NF-kB reporter activators in human cells, counter-screen for STAT3 activator project; shares compounds with STAT3 act-1; NF-kappaB reporter activation; activation (% of control), % at 5.7 µM; 11% of 1,200 active; AID 1309, 2008; in the data active means activation above about 120%;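 further: reporter induced by TNF-alpha stimulation; 100% = median of stimulated DMSO wells and 0% = no signal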
# STAT1 act STAT3c = STAT1 reporter activators, IFN-gamma induced, counter-screen for STAT3 activator project, cell-based, NIH 3T3, luciferase luminescence. shares compounds with STAT3 act-1. NIH 3T3 STAT1-luciferase reporter. activation (% of control), % at 5.7 µM. 13% of 1,200 active;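 active means activation above the solvent-only control well mean plus 3 SD, set per screening run, cut at about 120% in these data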;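 further: 100% = IFN-gamma with DMSO median signal so 100% means no change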
# * = called active by the depositor; · = not tested or not shown. A selection: hits, their analogues and other compounds. The true share with any hit is near 1.8%.
SMILES,STAT3 inh,PERK inh,STAT3 act-1,STAT1 inh,STAT3 act-2,NFkB act STAT3ct,STAT1 act STAT3c
O=C(Nc1ccc(N2CCCC2=O)cc1)c1cccc(F)c1,33,-1,74,-41,·,·,·
CCN(CC)S(=O)(=O)c1ccc(N2CCOCC2)c(NC(=O)COc2ccc(C#N)cc2)c1,·,-3,·,·,·,·,·
O=C(NCc1ccc(C(F)(F)F)cc1)C1CC(c2ccccc2[N+](=O)[O-])=NO1 (stereo not given),-1,1,110,2,·,·,·
Cc1nc2ccc(Br)cn2c1C(=O)N/N=C\c1ccccc1[N+](=O)[O-],-50,0,148*,7,132,97,102
Cn1c(=O)c(/C=C/c2ccc(F)cc2)nc2ccccc21,-51,-1,152*,-24,177*,120,129*
Oc1[nH]c2ccccc2c1/C=N/N1CCCCC1,-50,1,145*,-8,103,100,103
COc1cccc(/C=N/NC(=O)CN2CC(c3ccccc3)CC2=O)c1O (stereo not given),11,0,98,1,·,·,·
O=C(Nc1ccccc1)N1CCn2c1nc1ccccc12,-69,0,161*,3,139*,99,95
O=C(Nc1cc(S(=O)(=O)N2CCCCC2)ccc1O)c1ccccc1NS(=O)(=O)c1ccc(F)c(F)c1,-9,0,103,3,·,·,·
CC(=O)Nc1nc(-c2ccc3c(c2)CCN3S(C)(=O)=O)cs1,0,0,102,-16,·,·,·
O=C(Nc1c(Cl)cc(Cl)cc1-c1nc2ccccc2s1)c1ccc(Br)o1,-52,0,139*,11,115,101,71
CCCN1C(=O)COc2ccc(-c3n[nH]c(=O)c4ccccc34)cc21,28,1,84,9,·,·,·
O=C(Nc1ccc(Cl)cn1)c1cc2ccccc2o1,6,1,99,-27,·,·,·
O=C(NCC1CCCO1)c1ccc(NS(=O)(=O)c2cccs2)cc1 (stereo not given),·,2,·,·,·,·,·
N/C(=N\OC(=O)c1cccc(Br)c1)c1ccccc1,-72,0,158*,-30,152*,131*,151*
c1cncc(-c2noc(-c3cccc4ccccc34)n2)c1,-106,-1,188*,-28,176*,124*,148*
CC(=O)Nc1ccc(NC(=O)CCCSc2nc3ccccc3s2)cc1,-46,1,140*,-1,129,104,98
CCOC(=O)C1=C(CSc2nc(-c3ccccc3)ccc2C#N)OC(N)=C(C#N)C1c1cccnc1 (stereo not given),-48,0,137*,-8,129,120,117
Cc1ccc(S(=O)(=O)N2CCCCC2)cc1C(=O)Nc1ccc2cn[nH]c2c1,-49,0,151*,15,135*,101,94
O=C(N/N=C/c1ccco1)C1CC1c1ccccc1 (stereo not given),-1,0,102,-2,·,·,·
O=C/C(=C\Nc1ccc(Cl)cn1)c1nc2cc(Cl)ccc2o1,-53,0,145*,-3,127,108,97
O=C(O)Cn1cc(/C=C2\SC(=O)N(c3ccccc3)C2=O)c2ccccc21,12,0,97,-11,·,·,·
Cc1ccc(-n2nc(C)cc2NC(=O)c2ccc(C)s2)cc1,-37,0,136*,0,114,102,97
O=C(CSc1nc2ccccc2o1)Nc1nc2ccc(Br)cc2s1,14,0,93,-4,·,·,·
O=C1c2ccccc2C(=O)N1CCC1=CCCCC1,-41,1,141*,-23,121,122*,132*
SMILES,STAT3 inh,PERK inh,STAT3 act-1,STAT1 inh,STAT3 act-2,NFkB act STAT3ct,STAT1 act STAT3c
N#CC(C#N)=C1C(=O)N(CCN2CCOCC2)c2ccccc21,·,0,·,·,·,·,·
Cc1cc(N/N=C/c2c[nH]c3ccccc23)c2ccccc2n1,-53,0,148*,5,141*,100,88
O=C(/C=C/Nc1ccc(F)cc1)c1ccc(Oc2ncccn2)cc1,15,1,90,-12,·,·,·
COc1cc2c(cc1NC(=O)c1ccncc1)oc1ccccc12,-60,-2,155*,-18,137*,105,120
Cn1c2ccccc2c2ncn(CCCN3CCOCC3)c(=O)c21,-42,-1,140*,5,154*,112,108
CCN(CC)C(=O)c1ccc(/C=C/c2c[nH]c3ccccc23)[n+](C)c1,-14,2,117,-3,·,·,·
O=C(CSc1nc2ccccc2[nH]1)N=Nc1c(O)[nH]c2ccccc12,-51,0,145*,-2,142*,108,105
O=C1CN(C(=O)c2ccc(Br)o2)C(c2ccccc2)c2cc(Cl)ccc2N1 (stereo not given),-20,-1,124,8,·,·,·
CC(C)CC1C(C#N)=C(N)Oc2n[nH]c(-c3cccs3)c21 (stereo not given),7,-1,97,11,·,·,·
Cc1nn(-c2ccccc2)c2c1C(c1cccs1)C(C#N)=C(N)O2 (stereo not given),-49,0,148*,15,129,102,95
Nc1ccc(Cc2nc3cc4ccccc4cc3[nH]2)cc1,-39,-1,136*,-13,143*,113,130*
CC(C)OC(=O)c1cccnc1SCc1cc(=O)n2ccccc2n1,-48,-1,144*,3,127,105,104
O=C(Cc1c(F)cccc1Cl)Nc1ccccc1N1CCCCC1,-1,1,109,12,·,·,·
CC(C)CCn1c(O)c(N=NC(=O)Cn2ccc(C(F)(F)F)n2)c2ccccc21,-9,1,105,-3,·,·,·
COc1ccc(C)cc1NC(=O)c1cc2ccccc2o1,-28,1,131,-16,·,·,·
O=C1CC(Nc2ccc(N3CCOCC3)cc2)C(=O)N1Cc1ccccc1 (stereo not given),6,1,97,12,·,·,·
O=C(O)CC1SC(N/N=C/c2ccc(Br)cc2)NC1=O (stereo not given),7,0,100,-2,·,·,·
CC(C)Cn1c(N)c(C(=O)CSc2cc(Cl)ccc2Cl)c(=O)n(C)c1=O,6,0,98,0,·,·,·
S=C(Nc1ccccc1)N1CCn2c1nc1ccccc12,19,0,87,-1,·,·,·
Cc1[nH]c2ccccc2c1/C=N/Nc1ccc(F)cc1F,-59,-1,155*,-14,142*,108,121*
CCNC(=S)N1CCCC(C(N)=O)C1 (stereo not given),16,0,95,-6,·,·,·
N#CC1=C(N)Oc2cc(O)ccc2C1c1cccnc1 (stereo not given),10,0,92,0,·,·,·
CC(=O)Nc1sc(N/N=C\c2ccccc2)nc1-c1cccs1,-48,1,140*,-4,177*,107,114
